Calls of active or inactive are those of the source.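 Rule for the calls: active = radiolabeled lipid uptake into receptor liposomes lowered versus untreated receptor liposomes, like the reference inhibitor; inactive = the rest.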

Scavenger receptor class B member 1 (Mus musculus), sequence (Q61009 whole entry, looked up): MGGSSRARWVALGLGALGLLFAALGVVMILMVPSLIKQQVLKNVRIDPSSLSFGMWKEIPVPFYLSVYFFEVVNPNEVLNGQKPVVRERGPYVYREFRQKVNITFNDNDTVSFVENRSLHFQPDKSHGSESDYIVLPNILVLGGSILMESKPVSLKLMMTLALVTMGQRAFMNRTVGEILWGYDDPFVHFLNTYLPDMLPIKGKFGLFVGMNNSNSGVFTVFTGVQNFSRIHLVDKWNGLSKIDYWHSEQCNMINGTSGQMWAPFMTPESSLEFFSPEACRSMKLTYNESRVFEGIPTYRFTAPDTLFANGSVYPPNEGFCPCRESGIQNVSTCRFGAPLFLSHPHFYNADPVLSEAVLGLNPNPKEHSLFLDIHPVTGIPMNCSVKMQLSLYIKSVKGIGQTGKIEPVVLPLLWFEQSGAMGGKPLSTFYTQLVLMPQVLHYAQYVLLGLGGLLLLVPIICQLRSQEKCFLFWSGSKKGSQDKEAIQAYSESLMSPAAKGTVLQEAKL

The assay addresses Scavenger receptor class B member 1 (Mus musculus) (UniProt Q61009). Nature of the assay: HDL cholesteryl ester transfer into SR-BI proteoliposomes – biochemical, reconstituted liposomes, [3H]CE-HDL, scintillation, dry powder, orthogonal assay for SR-BI HDL uptake inhibitor project (AID 602155). The following applies: [3H]CE-HDL selective uptake, at 1 µM, stronger effect = lower value. Summed up: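 Material: murine SR-BI proteoliposomes; reagent: [3H]CE-labeled HDL; timing: 60 min compound pre-incubation, then 4 h HDL uptake at 37 °C; read-out: selective [3H]CE uptake into liposomes as percent of control; control set: compound-free SR-BI liposomes in 0.5% DMSO (high), receptor-free liposomes (low)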
`CCOC(=O)N1CCC(NC(=O)c2ccc3c(c2)N(Cc2ccc(F)cc2)CCS3)CC1`: the lipid uptake was 52.9%.

For `CCC(=O)N1CCc2cc(-c3csc(NC(=O)c4ccco4)n3)ccc21`, the lipid uptake is 63.1%.

Consider `COc1ccc(-c2nnn(CC(=O)N(C3CCCCC3)C(C)C(=O)NC3CCCC3)n2)cc1OC` (centres undefined), for which the lipid uptake is 46.9%. Then `O=C(Nc1ccccc1)c1ccccc1NS(=O)(=O)c1ccc(Cl)cc1`, with 128% (inactive).

The values are drawn from PubChem BioAssay AID602155 (Broad Institute, 2011).
